Assays:
[1] = test system: HGF/HPLF/HPC vs human OSCC cell lines; conditions: mean CC50 HGF/HPLF/HPC / mean CC50 OSCC lines; cited from earlier work
[2] = test system: HGF/HPLF/HPC vs human OSCC cell lines; assay: Tumor-specificity; format: cell-based; conditions: TS x (1/B) x 100; HGF/HPLF/HPC as normal cells
HSC-2 = conditions: read-out: 50% cytotoxic concentration (CC50); HSC-2, derived from tongue; cited from earlier work
HGF vs Ca9-22 = conditions: CC50 HGF / CC50 Ca9-22; cited from earlier work
[3] = test system: Periodontal ligament fibroblast (HPLF); conditions: read-out: 50% cytotoxic concentration (CC50), normal; cited from earlier work
HSC-4 = conditions: read-out: 50% cytotoxic concentration (CC50); HSC-4, derived from tongue; cited from earlier work
Ca9-22 = conditions: read-out: 50% cytotoxic concentration (CC50); Ca9-22, derived from gingiva (A); cited from earlier work
[4] = test system: Gingival fibroblast (HGF); conditions: read-out: 50% cytotoxic concentration (CC50), normal (C); cited from earlier work
HSC-2 cells [5] = assay: Time course of cytotoxicity induction; format: cell-based, human
Summary of the method: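 Pulse-chase in HSC-2 (DMEM, 10% heat-inactivated FBS, 37 °C, 5% CO2). Cells seeded at 2.5 × 10^3/0.1 ml and grown 48 h. Exposed to graded test compound concentrations for varied times, then switched to drug-free medium until 47 h after first addition. Viability by MTT (0.2 mg/ml, 3 h, A540). CC50 from dose–response curve. Triplicates (Exp. I), quadruplicates (Exp. II).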

[6] = Cytotoxic activity, MTT method; format: cell-based; conditions: human
HSC-3 = conditions: read-out: 50% cytotoxic concentration (CC50); HSC-3, derived from tongue; cited from earlier work
[7] = Effect of tetraethylammonium or cycloheximide on cytotoxicity; format: cell-based; conditions: Supplementary Fig. 3
Pulp cell (HPC) = conditions: read-out: 50% cytotoxic concentration (CC50), normal; cited from earlier work
[8] = test system: HOK vs human OSCC cell lines; assay: Tumor-specificity; format: cell-based; conditions: for Tumor-specificity index (TS) E/B: CC50 HOK / mean CC50 OSCC lines; for Potency-selectivity expression (PSE) E/B^2: TS x (1/B) x 100, HOK as normal cells
[9] = test system: HGEP vs human OSCC cell lines; assay: Tumor-specificity; format: cell-based; conditions: for Tumor-specificity index (TS) F/B: CC50 HGEP / mean CC50 OSCC lines; for Potency-selectivity expression (PSE) F/B^2: TS x (1/B) x 100, HGEP as normal cells
[10] = Cytotoxic activity, MTT method; format: cell-based; conditions: human, oral keratinocytes (HOK), normal epithelial cells
Summary of the method: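 HOK grown in keratinocyte growth supplement medium, harvested with 0.25% trypsin-0.025% EDTA. Seeded at 2.5 × 10^3 cells/0.1 ml, grown 48 h, then medium replaced with fresh medium containing test compound dilutions (80 mM DMSO stocks; final DMSO usually below […]) or matched DMSO vehicle. After incubation, 0.2 mg/ml MTT for 3 h, DMSO lysis, A540. CC50 from dose–response curve.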

HSC-2 cells [11] = assay: Western blot analysis of apoptosis and autophagy markers; format: cell-based, human
Summary of the method: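 HSC-2 cells treated with or without 10 μM for 4, 7.5 or 23 h. Laemmli whole-cell lysates (5 × 10^4 cells/lane) run on 12% SDS-PAGE and blotted to PVDF. Blocked 1 h in 5% BSA/TBS-Tween (pH 7.6). Primary anti-PARP, anti-caspase-3, anti-LC3 (1:1000) and anti-GAPDH (1:20,000) overnight at 4 °C, then HRP anti-rabbit 1 h at room temperature. Chemiluminescent detection; band densities expressed relative to GAPDH.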

HSC-2 cells [12] = assay: Fine cell structure under transmission electron microscope; format: cell-based, human; conditions: 3 h with 3 or 10 μM, compared with control cells
Summary of the method: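 HSC-2 cells were seeded at 5 × 10^5 cells/10 ml and […]. After a medium change, near-confluent cells were exposed 3 h to test compound (0, 3 or 10 μM) and washed in cold PBS. Fixation: 2% glutaraldehyde/0.1 M cacodylate pH 7.4, 1 h, 4 °C, then scraped, pelleted and post-fixed 90 min in 1% OsO4. Dehydrated, Araldite-embedded, thin sections stained with uranyl acetate and lead citrate; TEM at ×5000, 100 kV.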

HSC-2 cells [13] = assay: Metabolomic analysis; format: cell-based, human
Summary of the method: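 HSC-2 seeded 5 × 10^5 cells/10 ml, grown 48 h, re-fed for 30 min at 37 °C, then treated 3 h with 0, 1, 3 or 10 μM. Trypan-blue cell counts taken. Extraction: mannitol wash, then methanol with internal standards, chloroform/water partition and 5 kDa ultrafiltration. CE-TOFMS run in cation (1 M formic acid) and anion (50 mM ammonium acetate, pH 8.5) modes. One-point external calibration, normalised per cell. Quadruplicates, mean ± S.D., FDR-corrected p.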

[14] = 3 h, 1, 3 or 10 μM, not significant

## COc1ccc2occ(/C=C/c3cc(OC)c(OC)c(OC)c3)c(=O)c2c1 [compound 6, (E)-6-methoxy-3-(3,4,5-trimethoxystyryl)-4H-chromen-4-one]
[1]
  Tumor-specificity index (TS) D/B: 26.1
[2]
  Potency-selectivity expression (PSE) D/B^2: 200
HSC-2
  CC50: 6.8 µM
HGF vs Ca9-22
  Tumor-specificity index (TS) C/A: 54.4
[3]
  CC50: 190 µM
HSC-4
  CC50: 13 µM
Ca9-22
  CC50: 10 µM
[4]
  CC50: 544 µM
HSC-2 cells [5]; higher concentrations, Fig. 2
  viable cells left: 30%
[6]
  CC50: 610 µM
HSC-3
  CC50: 21 µM
[7]
  effect of pretreatment with cycloheximide on cytotoxicity: inhibited
Pulp cell (HPC)
  CC50: 284 µM
[8]
  Tumor-specificity index (TS) E/B: 5.9
  Potency-selectivity expression (PSE) E/B^2: 45
[9]
  Tumor-specificity index (TS) F/B: 46.9
  Potency-selectivity expression (PSE) F/B^2: 361
[10]
  CC50: 77 µM

## COc1ccc2occ(/C=C/c3ccc(O)cc3)c(=O)c2c1 [compound 11, (E)-3-(4-hydroxystyryl)-6-methoxy-4H-chromen-4-one]
[1]
  Tumor-specificity index (TS) D/B: 69.0
[2]
  Potency-selectivity expression (PSE) D/B^2: 3450
HSC-2 cells [11]; 10 μM for 4, 7.5 and 23 h
  LC3-II expression (autophagy marker): decreased time-dependently to undetectable level
HSC-2 cells [11]; 10 μM, 23 h after treatment
  cleaved PARP1 and caspase-3 (apoptosis marker): appearance of cleaved PARP1 and caspase-3
  full length PARP: loss of full length PARP
HSC-2 cells [11]; 10 μM, HSC-2
  type of cell death: induced apoptotic cell death after suppression of autophagy
HSC-2
  CC50: 1 µM
HSC-2 cells [12]
  mitochondrial vacuolization: mitochondrial vacuolization became prominent
HGF vs Ca9-22
  Tumor-specificity index (TS) C/A: 31.9
[3]
  CC50: 74 µM
HSC-4
  CC50: 1.2 µM
Ca9-22
  CC50: 2.1 µM
HSC-2 cells [13]; 3 h, 1, 3 and 10 μM, Fig. 6A
  intracellular concentration of 2-oxoglutarate: reduced, but not significantly
  intracellular concentrations of 4-methyl-2-oxopentanoate, 2-hyroxyglutarate, creatine, 2-oxoisopentanoate (Q < 0.2), glycine and choline (p < 0.05): significantly reduced
HSC-2 cells [13]; 3 h, 1, 3 and 10 μM, Fig. 6B
  intracellular concentrations of diethanolamine and CDP-choline: increased, but not significantly
  intracellular concentrations of proline, asparagine, DHAP, Ru5P, transcinnamate, γ-butyrobetaine (Q < 0.2) and glutamic acid (p < 0.05): significantly increased
HSC-2 cells [13]; [14]
  NADH/NAD+ ratio: minor increase
  glycolytic metabolites (glucose-6-phosphate, fructose 6-phosphate, fructose 1,6-bisphospate, 3-phosphoglyceric acid): minor increase
  intracellular concentration of metabolites in TCA cycle (citrate, cis-aconiate, succinate, fumarate, malate): minor reduction
  lactate: minor reduction
  polyamine pathway (putrescine, spermidine): minor reduction
  ratio of AMP/ATP: minor reduction
  ratio of GMP/GTP: minor reduction
  urea cycle (citrullin, arginine, ornithine): no change or minor reduction
HSC-2 cells [13]; culture medium, before treatment 12.1 ± 13.4 μM
  extracellular concentration of diethanolamine after treatment: 11.8 ± 5.3 µM
[4]
  CC50: 67 µM
HSC-2 cells [5]; Homo sapiens, HSC-2, Exp. I, exposure time 21 h, drug-free medium until 47 h
  CC50: < 1.56 µM
HSC-2 cells [5]; higher concentrations, Fig. 2
  dead cells produced: more than 90%
HSC-2 cells [5]; pulse-chase, HSC-2
  treatment time at which cytotoxicity was triggered: 3 h
[6]
  CC50: > 800 µM
HSC-3
  CC50: 3.6 µM
[7]
  effect of BH blocker (tetraethylammonium) on cytotoxicity: not inhibited
  effect of pretreatment with cycloheximide on cytotoxicity: inhibited
Pulp cell (HPC)
  CC50: 272 µM
[8]
  Tumor-specificity index (TS) E/B: 9.5
  Potency-selectivity expression (PSE) E/B^2: 475
[9]
  Tumor-specificity index (TS) F/B: >400
  Potency-selectivity expression (PSE) F/B^2: >20000
[10]
  CC50: 19 µM

## O=c1[nH]cc(F)c(=O)[nH]1 [5-FU, 5-fluorouracil, reference compound]
[1]
  Tumor-specificity index (TS) D/B: >55.6
[2]
  Potency-selectivity expression (PSE) D/B^2: >309
HSC-2
  CC50: 13 µM
HGF vs Ca9-22
  Tumor-specificity index (TS) C/A: >34.5
[3]
  CC50: > 1000 µM
HSC-4
  CC50: 13 µM
Ca9-22
  CC50: 29 µM
[4]
  CC50: > 1000 µM
[6]
  CC50: 18.8 µM
HSC-3
  CC50: 16 µM
Pulp cell (HPC)
  CC50: > 1000 µM
[8]
  Tumor-specificity index (TS) E/B: 1.4
  Potency-selectivity expression (PSE) E/B^2: 7.8
[9]
  Tumor-specificity index (TS) F/B: 1.0
  Potency-selectivity expression (PSE) F/B^2: 5.6
[10]
  CC50: 24.7 µM

## COc1ccc(/C=C/c2coc3ccc(OC)cc3c2=O)cc1 [compound 4, (E)-6-methoxy-3-(4-methoxystyryl)-4H-chromen-4-one]
[1]
  Tumor-specificity index (TS) D/B: 40.3
[2]
  Potency-selectivity expression (PSE) D/B^2: 630
HSC-2
  CC50: 4.4 µM
HGF vs Ca9-22
  Tumor-specificity index (TS) C/A: 52.0
[3]
  CC50: 150 µM
HSC-4
  CC50: 9.2 µM
Ca9-22
  CC50: 4.4 µM
[4]
  CC50: 229 µM
HSC-2 cells [5]; higher concentrations, Fig. 2
  dead cells produced: more than 90%
[6]
  CC50: 178 µM
HSC-3
  CC50: 7.7 µM
[7]
  effect of pretreatment with cycloheximide on cytotoxicity: inhibited
Pulp cell (HPC)
  CC50: 396 µM
[8]
  Tumor-specificity index (TS) E/B: 10.9
  Potency-selectivity expression (PSE) E/B^2: 170
[9]
  Tumor-specificity index (TS) F/B: 27.8
  Potency-selectivity expression (PSE) F/B^2: 434
[10]
  CC50: 70 µM

## COc1cccc2c1C(=O)c1c(O)c3c(c(O)c1C2=O)C[C@@](O)(C(=O)CO)C[C@@H]3O[C@H]1C[C@H](N)[C@H](O)[C@H](C)O1 [Doxorubicin, doxorubicin, reference compound]
[1]
  Tumor-specificity index (TS) D/B: >26.0
[2]
  Potency-selectivity expression (PSE) D/B^2: >17333
HSC-2
  CC50: 0.12 µM
HGF vs Ca9-22
  Tumor-specificity index (TS) C/A: 3.3
[3]
  CC50: 0.87 µM
HSC-4
  CC50: 0.094 µM
Ca9-22
  CC50: 0.26 µM
[4]
  CC50: 0.87 µM
[6]
  CC50: 0.027 µM
HSC-3
  CC50: 0.11 µM
Pulp cell (HPC)
  CC50: > 10 µM
[8]
  Tumor-specificity index (TS) E/B: 8.7
  Potency-selectivity expression (PSE) E/B^2: 5800
[9]
  Tumor-specificity index (TS) F/B: 0.2
  Potency-selectivity expression (PSE) F/B^2: 133
[10]
  CC50: 1.31 µM

From article PMC5598371 (Toxicology Reports, 2015)
